SMILES strings stand for the structures.

Data on one compound can be found in ChEMBL document CHEMBL2034857, “Discovery of the macrocycle (9E)-15-(2-(pyrrolidin-1-yl)ethoxy)-7,12,25-trioxa-19,21,24-triaza-tetracyclo[18.3.1.1(2,5).1(14,18)]hexacosa-1(24),2,4,9,14(26),15,17,20,22-nonaene (SB1578), a potent inhibitor of janus kinase 2/fms-like tyrosine kinase-3 (JAK2/FLT3) for the treatment of rheumatoid …” (J Med Chem, 2012).

For one data set, the target named is Cytochrome P450 3A4 (Homo sapiens, UniProt P08684). The data set can be described thus: Inhibition of CYP3A4 in human liver microsomes using testosterone as substrate by fluorescence detection assay. Type of data set: ADME, Microsome. In a few lines: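 Human liver microsomes at 0.25 mg/mL for CYP3A4, incubated with test compound at 0.001, 0.01, 0.1, 1.0, 5, 10 and 25 μM. IC50 is the concentration giving 50% inhibition, calculated from the decrease in metabolite formation relative to vehicle control.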
Sequence of Cytochrome P450 3A4 (P08684 whole entry): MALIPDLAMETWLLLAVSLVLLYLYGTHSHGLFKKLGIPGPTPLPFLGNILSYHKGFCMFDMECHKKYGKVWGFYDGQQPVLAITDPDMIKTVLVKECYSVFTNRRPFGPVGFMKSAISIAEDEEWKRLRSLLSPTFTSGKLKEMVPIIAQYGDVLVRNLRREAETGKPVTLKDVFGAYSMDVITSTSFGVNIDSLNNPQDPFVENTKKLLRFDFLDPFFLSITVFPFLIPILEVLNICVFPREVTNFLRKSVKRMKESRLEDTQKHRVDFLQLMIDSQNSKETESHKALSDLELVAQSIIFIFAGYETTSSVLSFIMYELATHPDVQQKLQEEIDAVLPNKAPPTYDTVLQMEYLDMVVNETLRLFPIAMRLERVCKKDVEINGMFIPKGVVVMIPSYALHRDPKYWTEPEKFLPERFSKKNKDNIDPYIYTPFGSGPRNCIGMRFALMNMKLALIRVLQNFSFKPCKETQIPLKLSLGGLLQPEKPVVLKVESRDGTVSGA
In general terms: Liver microsomes are vesicles of endoplasmic reticulum, rich in cytochrome P450 enzymes.

In data set [1] the target is T1, Cytochrome P450 1A2 (Homo sapiens, UniProt P05177).
T1 sequence (P05177 whole entry): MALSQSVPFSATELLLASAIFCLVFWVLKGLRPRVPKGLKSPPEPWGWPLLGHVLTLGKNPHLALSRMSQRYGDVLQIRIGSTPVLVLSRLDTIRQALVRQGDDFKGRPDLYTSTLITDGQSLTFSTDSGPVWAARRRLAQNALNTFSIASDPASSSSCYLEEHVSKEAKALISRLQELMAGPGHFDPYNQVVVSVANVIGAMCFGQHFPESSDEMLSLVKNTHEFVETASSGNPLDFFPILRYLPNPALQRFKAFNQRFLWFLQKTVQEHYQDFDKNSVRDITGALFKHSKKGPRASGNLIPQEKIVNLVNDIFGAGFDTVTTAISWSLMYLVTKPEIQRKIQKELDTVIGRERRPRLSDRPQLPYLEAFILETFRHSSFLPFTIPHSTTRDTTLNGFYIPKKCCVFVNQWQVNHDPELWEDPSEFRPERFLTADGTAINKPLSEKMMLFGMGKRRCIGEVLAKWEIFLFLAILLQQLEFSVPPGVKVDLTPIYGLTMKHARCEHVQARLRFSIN
The data set can be described thus: Inhibition of CYP1A2 in human liver microsomes using phenacetin as substrate by LC-MS/MS analysis. Type of data set: ADME, Microsome.

Data set [2] is described as follows: Apparent permeability from apical to basal side of human Caco2 cells at 10 uM after 120 mins by LC-MS/MS analysis. Type of data set: ADME, cell-based. The note with it: Caco-2. The procedure, abridged: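 Caco-2 monolayers (passage 40–60) seeded at 1 × 10⁵ cells/cm² and used on day 20; 10 μM compound (1% DMSO final) in HBSS pH 7.4 with 25 mM HEPES and 4.45 mM glucose, 120 min at 37 °C, 5% CO2. Both directions run in duplicate, quantified by LC-MS/MS; lucifer yellow checks monolayer integrity.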
In general terms: Caco-2 monolayers are a common model of the intestinal barrier.

The nature of data set [3]: Oral bioavailability in BALB/c nude mouse at 50 mg/kg. It counts as ADME, organism-based. The note with it: in vivo. In a few lines:
(§1)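 Single oral gavage at 50 (mouse, rat), 5 (dog) or 20 (monkey) mg/kg; rodents and monkeys received suspensions in 0.5% methylcellulose/0.1% Tween 80, dogs gelatin capsules. Serial blood taken 0–24 h into K3EDTA, plasma stored at −70 °C. Parameters estimated by noncompartmental analysis, n = 3 per species (mouse values from mean concentration–time data, 3 mice per time point).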

Data set [4] concerns the target T1, Cytochrome P450 1A2. The data set can be described thus: Induction of CYP1A2 in human liver microsomes. It counts as ADME, Microsome.
Data set [5] can be described thus: Antiproliferative activity against human SET2 cells expressing JAK2 V617F mutan. The note with it: SET-2. Type of data set: functional, cell-based.
The test system of another data set is Mus musculus. The data set can be described thus: Antiarthritic activity in B10/R3 mouse immunized with bovine type2 collagen in Freund's complete adjuvant assessed as inhibition of increase in clinical arthritic scores at 210 mg/kg, po administered bid for 10 days measured for 10 days. Type of data set: functional. The note with it: B10/R3, 240 h.
Data set [6] in a line: Oral bioavailability in rhesus monkey at 20 mg/kg. The note with it: in vivo. Type of data set: ADME, organism-based, Macaca mulatta. The procedure, abridged: as §1
A short description of data set [7]: Cmax in rhesus monkey at 20 mg/kg, po. It counts as ADME, organism-based, Macaca mulatta. More on the design: dose 20 mg/kg, route oral. The note with it: in vivo. The procedure, abridged: as §1
Data set [8] is described as follows: Thermodynamic solubility of the compound at pH 7. Type of data set: physicochemical. The note with it: buffer, read-out: Therm_solubility. In a few lines: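 The citrate salt (~5 mg) was made up at 5 mg/mL in pH-buffered solution, in triplicate. It was shaken 24 h at 600 rpm at room temperature, filtered (0.4 μm) and the final pH recorded. The filtrate was diluted in acetonitrile/water (1:1), centrifuged and quantified by HPLC-UV. Two determinations were made on two different batches.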

Data set [9] is described as follows: Cmax in BALB/c nude mouse at 50 mg/kg, po. It counts as ADME, organism-based. More on the design: dose 50 mg/kg, route oral. The note with it: in vivo. In a few lines:
as §1

A short description of data set [10]: Tmax in Wistar rat at 50 mg/kg, po. It counts as ADME, organism-based. Details: dose 50 mg/kg, route oral; call rule not given here. The note with it: in vivo. The procedure, abridged:
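Single oral dose by gavage as suspension in 0.5% methylcellulose/0.1% Tween 80 (mouse, rat, monkey) or in gelatin capsules (dog). Serial blood samples taken from 0 to 24 h into K3EDTA tubes; plasma stored at −70 °C until analysis. Parameters derived by noncompartmental methods. Rat, dog and monkey n = 3; mouse values estimated from mean concentration-time data, n = 3 mice per time point.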

As usually defined, the IC50 is the concentration that inhibits the measured activity by half. As a reminder, the Papp A→B is the apparent permeability from the apical to the basolateral side of a cell layer. Broadly, the bioavailability is dose-corrected exposure relative to a reference, in per cent. In general, inhibition in vivo refers to the drop in the measured response relative to a control, in per cent. Broadly, the Cmax is the maximum level reached in the sampled fluid or tissue. As usually defined, the Tmax is the time at which the peak concentration occurs. Take `C1=C2COC/C=C/COCc3cc(ccc3OCCN3CCCC3)Nc3nccc(n3)C(=C1)O2` (mixture of isomers) [CT-1578]: the IC50 against Cytochrome P450 3A4 was greater than 10 µM; at Cytochrome P450 1A2 [1], greater than 10 µM; in data set [5], 246 nM. Besides, the apparent permeability from apical to basolateral (Papp A→B) at 2 h, 10 µM in [2] came out at 24.8 ×10⁻⁶ cm/s. Also, the bioavailability in [3] turned out to be 34%; in data set [6] it was 32%. In addition, the Activity entry at Cytochrome P450 1A2 [4] is “Not Active”. Further, in the data set with Mus musculus, the inhibition in vivo at 210 mg/kg amounted to 59%. Further, the maximum concentration (Cmax) stood at 1980 ng/mL in [7] and 1230 ng/mL in data set [9]. Further, the solubility thermodynamic in data set [8] came to 880 µg/mL. Also, in data set [10], the Tmax came out at 2.3 h.
